According to ChEMBL document CHEMBL3769318, “The Rational Design of Selective Benzoxazepin Inhibitors of the α-Isoform of Phosphoinositide 3-Kinase Culminating in the Identification of (S)-2-((2-(1-Isopropyl-1H-1,2,4-triazol-5-yl)-5,6-dihydrobenzo[f]imidazo[1,2-d][1,4]oxazepin-9-yl)oxy)propanamide (GDC-0326)” (J Med Chem, 2016):
≈ marks a conversion by molar mass, not a printed value.

Assays:
[1] = Oral bioavailability in Cynomolgus monkey at 2 mg/kg; assay type: ADME, organism-based, Macaca fascicularis; conditions: in vivo
Summary of the method: (§1)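 Single oral dose at 2 mg/kg in 0.5% methylcellulose with 0.2% Tween 80, given to beagle dogs or male cynomolgus monkeys; the IV reference was 1 mg/kg in 60% PEG400/10% ethanol.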

[2] = test system: Canis familiaris; test: Oral bioavailability in Beagle dog at 2 mg/kg; assay type: ADME, organism-based, Canis lupus familiaris; conditions: in vivo; summary of the method: as §1
[3] = Plasma protein binding in CD-1 mouse at 5 uM after 4 hrs by LC-MS/MS analysis; assay type: ADME, cell-free; conditions: CD-1, mouse, read-out: PPB (converted)
Summary of the method: (§2)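 Equilibrium dialysis of pooled plasma (n ≥ 3) spiked with compound at 5 µM total against PBS pH 7.4, 37 °C, 5% CO2, for 4 h; plasma and buffer concentrations measured by LC-MS/MS; percent unbound calculated as buffer/plasma ×100.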

[4] = Plasma protein binding in Cynomolgus monkey at 5 uM after 4 hrs by LC-MS/MS analysis; assay type: ADME, cell-free, Macaca fascicularis; conditions: read-out: PPB (converted); summary of the method: as §2
[5] = Plasma protein binding in Beagle dog at 5 uM after 4 hrs by LC-MS/MS analysis; assay type: ADME, cell-free, Canis lupus familiaris; conditions: read-out: PPB (converted); summary of the method: as §2
[6] = Cytotoxicity against human KPL4 cells after 4 days by luminescence plate reader method; assay type: functional, cell-based; conditions: KPL4, 96 h
[7] = Antitumor activity against human MCF7-neo/Her2 cells xenografted in mouse assessed as tumor growth inhibition at 0.78 mg/kg, po qd for 21 days; assay type: functional; conditions: 504 h, read-out: TGI
Summary of the method: (§3)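 MCF7-neo/HER2 breast cancer xenografts grown in nude mice; daily oral dosing for 21 days in 0.5% methylcellulose/0.2% Tween-80 vehicle at 0.78–25 mg/kg, 10 animals per group; fitted tumor volumes compared against vehicle-treated mice to give tumor growth inhibition.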

[8] = Antitumor activity against human MCF7-neo/Her2 cells xenografted in mouse assessed as tumor growth inhibition at 1.56 mg/kg, po qd for 21 days; assay type: functional; conditions: 504 h, read-out: TGI; summary of the method: as §3
[9] = Antitumor activity against human MCF7-neo/Her2 cells xenografted in mouse assessed as tumor growth inhibition at 3.25 mg/kg, po qd for 21 days; assay type: functional; conditions: 504 h, read-out: TGI; summary of the method: as §3
[10] = Antitumor activity against human MCF7-neo/Her2 cells xenografted in mouse assessed as tumor growth inhibition at 6.25 mg/kg, po qd for 21 days; assay type: functional; conditions: 504 h, read-out: TGI; summary of the method: as §3
[11] = Antitumor activity against human MCF7-neo/Her2 cells xenografted in mouse assessed as tumor growth inhibition at 12.5 mg/kg, po qd for 21 days; assay type: functional; conditions: 504 h, read-out: TGI; summary of the method: as §3
[12] = Antitumor activity against human KPL4 cells xenografted in SCID beige mouse assessed as tumor growth inhibition at 0.78 mg/kg, po qd for 21 days; assay type: functional; conditions: 504 h, read-out: TGI
Summary of the method: (§4)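 KPL-4 breast cancer xenografts grown in scid beige mice; oral dosing once daily for 21 days in MCT vehicle (0.5% methylcellulose/0.2% Tween-80) at 0.78–25 mg/kg, 10 animals per group; tumor volumes fitted and tumor growth inhibition calculated versus vehicle-treated mice.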

[13] = Antitumor activity against human KPL4 cells xenografted in SCID beige mouse assessed as tumor growth inhibition at 1.56 mg/kg, po qd for 21 days; assay type: functional; conditions: 504 h, read-out: TGI; summary of the method: as §4
[14] = Antitumor activity against human KPL4 cells xenografted in SCID beige mouse assessed as tumor growth inhibition at 3.25 mg/kg, po qd for 21 days; assay type: functional; conditions: 504 h, read-out: TGI; summary of the method: as §4
[15] = Antitumor activity against human KPL4 cells xenografted in SCID beige mouse assessed as tumor growth inhibition at 6.25 mg/kg, po qd for 21 days; assay type: functional; conditions: 504 h, read-out: TGI; summary of the method: as §4
[16] = Antitumor activity against human KPL4 cells xenografted in SCID beige mouse assessed as tumor growth inhibition at 12.5 mg/kg, po qd for 21 days; assay type: functional; conditions: 504 h, read-out: TGI; summary of the method: as §4
[17] = test system: Homo sapiens; test: Antitumor activity against human MCF7-neo/Her2 cells xenografted in po dosed nude mouse assessed as tumor growth inhibition administered daily for 21 days; assay type: functional, organism-based; summary of the method: as §3
[18] = test system: KPL4; test: Antitumor activity against human KPL4 cells xenografted in po dosed SCID beige mouse assessed as tumor growth inhibition administered daily for 21 days; assay type: functional, organism-based; summary of the method: as §4
[19] = test system: Mus musculus; test: Decrease in phosphorylated Akt in mouse xenografted with human MCF7-neo/Her2 cells at 6.25 mg/kg administered as single dose after 1 hr by immunoassay; assay type: functional
Summary of the method: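 Mice bearing MCF7-neo/HER2 tumors given a single oral dose in MCT vehicle; tumors collected 1 h later. Phospho-Akt Ser473 and total Akt measured by Mesoscale Discovery immunoassay and expressed as pAkt/tAkt relative to vehicle; four animals per group; unbound plasma drug measured at the same time.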

[20] = test system: Mus musculus; test: Toxicity in SCID beige mouse xenografted with human KPL4 cells assessed as body weight loss upto 12.5 mg/kg, po; assay type: organism-based; conditions: in vivo
[21] = molecular target: Phosphatidylinositol 4-phosphate 3-kinase C2 domain-containing subunit beta (Homo sapiens) (UniProt O00750); test: Inhibition of PI3KC2b (unknown origin) at 1 uM
Chain of Phosphatidylinositol 4-phosphate 3-kinase C2 domain-containing subunit beta (Homo sapiens) (O00750 whole entry, the tested form may be a part): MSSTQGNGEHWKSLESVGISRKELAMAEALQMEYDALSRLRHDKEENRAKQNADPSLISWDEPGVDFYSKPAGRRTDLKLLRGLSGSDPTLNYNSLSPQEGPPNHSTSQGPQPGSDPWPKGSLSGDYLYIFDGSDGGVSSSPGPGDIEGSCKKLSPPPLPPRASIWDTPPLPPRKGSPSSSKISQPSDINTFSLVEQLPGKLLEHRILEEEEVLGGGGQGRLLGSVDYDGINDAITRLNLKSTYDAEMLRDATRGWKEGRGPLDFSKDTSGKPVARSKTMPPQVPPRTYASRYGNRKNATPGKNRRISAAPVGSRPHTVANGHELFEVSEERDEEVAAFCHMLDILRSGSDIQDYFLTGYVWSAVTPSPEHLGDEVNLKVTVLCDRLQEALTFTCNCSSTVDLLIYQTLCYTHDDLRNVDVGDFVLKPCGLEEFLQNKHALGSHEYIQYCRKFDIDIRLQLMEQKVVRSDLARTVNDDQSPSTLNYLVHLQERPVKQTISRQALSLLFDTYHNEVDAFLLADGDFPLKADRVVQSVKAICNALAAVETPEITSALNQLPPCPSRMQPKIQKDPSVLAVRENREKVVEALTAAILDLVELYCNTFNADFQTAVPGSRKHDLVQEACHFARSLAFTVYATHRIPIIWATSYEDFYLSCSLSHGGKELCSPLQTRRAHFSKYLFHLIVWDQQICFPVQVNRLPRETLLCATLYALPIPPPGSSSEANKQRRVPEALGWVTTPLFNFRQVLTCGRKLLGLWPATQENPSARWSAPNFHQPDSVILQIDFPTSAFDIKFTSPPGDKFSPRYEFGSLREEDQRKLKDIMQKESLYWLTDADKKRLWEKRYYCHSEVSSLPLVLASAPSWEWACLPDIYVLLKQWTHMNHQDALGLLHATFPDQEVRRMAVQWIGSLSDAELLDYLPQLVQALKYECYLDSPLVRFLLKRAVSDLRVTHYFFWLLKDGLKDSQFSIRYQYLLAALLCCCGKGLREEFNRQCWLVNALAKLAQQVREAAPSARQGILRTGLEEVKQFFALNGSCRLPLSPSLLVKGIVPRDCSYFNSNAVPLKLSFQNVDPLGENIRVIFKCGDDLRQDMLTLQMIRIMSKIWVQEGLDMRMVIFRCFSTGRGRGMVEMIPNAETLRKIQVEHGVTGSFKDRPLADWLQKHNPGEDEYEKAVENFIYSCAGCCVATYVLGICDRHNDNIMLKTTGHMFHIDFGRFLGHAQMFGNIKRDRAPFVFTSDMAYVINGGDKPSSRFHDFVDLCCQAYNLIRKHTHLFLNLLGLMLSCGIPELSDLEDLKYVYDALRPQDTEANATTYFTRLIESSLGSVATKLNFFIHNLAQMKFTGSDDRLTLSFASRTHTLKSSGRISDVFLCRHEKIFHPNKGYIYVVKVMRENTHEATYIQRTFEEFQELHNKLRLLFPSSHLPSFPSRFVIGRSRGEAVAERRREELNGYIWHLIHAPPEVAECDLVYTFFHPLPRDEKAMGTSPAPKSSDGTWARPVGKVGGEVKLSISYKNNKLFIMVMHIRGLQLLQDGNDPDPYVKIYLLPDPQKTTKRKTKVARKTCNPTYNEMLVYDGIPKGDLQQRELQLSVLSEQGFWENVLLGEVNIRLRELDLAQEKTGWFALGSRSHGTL
Summary of the method: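 Kinase panel screen of 235 kinases at Invitrogen with compound at 1 µM; read-out was percent inhibition.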

[22] = molecular target: Cytochrome P450 3A4 (Homo sapiens, UniProt P08684); test: Inhibition of CYP3A4 (unknown origin); assay type: ADME
Chain of Cytochrome P450 3A4 (P08684 whole entry): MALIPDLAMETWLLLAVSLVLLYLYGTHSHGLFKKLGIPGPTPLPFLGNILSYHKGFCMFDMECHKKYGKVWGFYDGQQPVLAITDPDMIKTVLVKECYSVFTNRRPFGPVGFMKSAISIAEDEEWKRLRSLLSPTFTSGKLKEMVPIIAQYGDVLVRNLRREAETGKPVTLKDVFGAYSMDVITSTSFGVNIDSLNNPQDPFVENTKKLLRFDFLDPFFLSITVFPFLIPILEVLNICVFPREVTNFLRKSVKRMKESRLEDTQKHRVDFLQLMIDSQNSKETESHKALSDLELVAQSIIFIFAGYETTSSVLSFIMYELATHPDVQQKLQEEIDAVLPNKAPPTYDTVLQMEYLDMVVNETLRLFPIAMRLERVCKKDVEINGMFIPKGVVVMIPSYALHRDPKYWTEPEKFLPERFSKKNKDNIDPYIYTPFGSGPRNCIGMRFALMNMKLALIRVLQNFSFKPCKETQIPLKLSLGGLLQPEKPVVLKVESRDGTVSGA

[23] = molecular target: Cytochrome P450 2C9 (Homo sapiens, UniProt P11712); test: Inhibition of CYP2C9 (unknown origin); assay type: ADME
Chain of Cytochrome P450 2C9 (P11712 whole entry): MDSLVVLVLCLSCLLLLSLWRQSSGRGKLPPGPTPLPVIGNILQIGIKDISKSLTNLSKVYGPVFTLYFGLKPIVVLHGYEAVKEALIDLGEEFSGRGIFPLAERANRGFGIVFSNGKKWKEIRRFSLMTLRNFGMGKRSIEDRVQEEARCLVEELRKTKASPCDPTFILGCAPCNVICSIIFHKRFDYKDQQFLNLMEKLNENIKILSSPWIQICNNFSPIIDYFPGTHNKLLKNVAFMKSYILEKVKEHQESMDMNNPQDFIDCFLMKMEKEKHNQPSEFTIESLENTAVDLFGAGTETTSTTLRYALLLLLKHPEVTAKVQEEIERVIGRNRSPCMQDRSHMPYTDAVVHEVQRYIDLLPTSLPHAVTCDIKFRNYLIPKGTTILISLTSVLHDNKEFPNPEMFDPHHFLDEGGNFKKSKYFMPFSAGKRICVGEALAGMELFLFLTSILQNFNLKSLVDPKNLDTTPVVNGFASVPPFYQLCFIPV

[24] = molecular target: T1, Cytochrome P450 1A2 (Homo sapiens, UniProt P05177); test: Inhibition of CYP1A2 (unknown origin); assay type: ADME
T1 sequence (P05177 whole entry): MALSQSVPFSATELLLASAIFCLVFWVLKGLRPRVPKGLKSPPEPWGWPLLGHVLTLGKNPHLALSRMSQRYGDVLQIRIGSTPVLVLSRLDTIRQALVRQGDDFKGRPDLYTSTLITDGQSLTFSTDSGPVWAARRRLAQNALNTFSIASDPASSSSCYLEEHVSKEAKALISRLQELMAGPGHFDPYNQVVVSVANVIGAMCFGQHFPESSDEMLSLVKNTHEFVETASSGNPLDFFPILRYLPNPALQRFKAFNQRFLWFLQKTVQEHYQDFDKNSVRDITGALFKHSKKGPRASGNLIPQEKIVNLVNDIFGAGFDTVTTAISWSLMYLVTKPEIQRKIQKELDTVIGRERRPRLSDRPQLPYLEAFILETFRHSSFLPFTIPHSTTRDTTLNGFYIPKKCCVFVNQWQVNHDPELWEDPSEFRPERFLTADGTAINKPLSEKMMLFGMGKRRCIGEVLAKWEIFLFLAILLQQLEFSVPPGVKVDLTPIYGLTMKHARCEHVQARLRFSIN

[25] = molecular target: Cytochrome P450 2C19 (Homo sapiens, UniProt P33261); test: Inhibition of CYP2C19 (unknown origin); assay type: ADME
Chain of Cytochrome P450 2C19 (P33261 whole entry): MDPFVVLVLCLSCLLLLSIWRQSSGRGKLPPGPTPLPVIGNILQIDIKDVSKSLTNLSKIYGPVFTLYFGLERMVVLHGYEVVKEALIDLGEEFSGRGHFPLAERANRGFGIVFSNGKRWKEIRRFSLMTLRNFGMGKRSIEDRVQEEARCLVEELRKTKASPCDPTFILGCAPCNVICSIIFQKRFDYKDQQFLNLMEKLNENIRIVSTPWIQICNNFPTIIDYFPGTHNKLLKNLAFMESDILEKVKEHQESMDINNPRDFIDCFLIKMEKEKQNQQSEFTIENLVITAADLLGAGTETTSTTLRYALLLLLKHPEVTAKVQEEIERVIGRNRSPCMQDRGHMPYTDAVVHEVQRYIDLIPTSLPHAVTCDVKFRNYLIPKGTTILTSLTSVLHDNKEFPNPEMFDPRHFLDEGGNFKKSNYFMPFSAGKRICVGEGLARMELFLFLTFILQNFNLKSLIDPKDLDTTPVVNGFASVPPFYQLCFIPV

[26] = molecular target: Cytochrome P450 2D6 (Homo sapiens, UniProt P10635); test: Inhibition of CYP2D6 (unknown origin); assay type: ADME
Chain of Cytochrome P450 2D6 (P10635 whole entry): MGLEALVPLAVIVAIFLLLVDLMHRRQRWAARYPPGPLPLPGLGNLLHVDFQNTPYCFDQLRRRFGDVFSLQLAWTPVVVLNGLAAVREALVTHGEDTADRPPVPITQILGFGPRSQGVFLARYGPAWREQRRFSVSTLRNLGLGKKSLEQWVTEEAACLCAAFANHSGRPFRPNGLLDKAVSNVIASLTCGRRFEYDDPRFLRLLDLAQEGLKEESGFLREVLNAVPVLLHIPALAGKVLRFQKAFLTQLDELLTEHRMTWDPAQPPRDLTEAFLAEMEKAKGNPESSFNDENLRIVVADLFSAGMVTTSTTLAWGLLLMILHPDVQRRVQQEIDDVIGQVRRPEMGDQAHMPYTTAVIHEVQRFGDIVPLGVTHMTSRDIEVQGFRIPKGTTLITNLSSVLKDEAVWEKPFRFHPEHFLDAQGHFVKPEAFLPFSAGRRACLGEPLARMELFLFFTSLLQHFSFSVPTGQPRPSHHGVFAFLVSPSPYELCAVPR

[27] = Apparent permeability from apical to basolateral side in MDCK cells; assay type: ADME, cell-based, Canis lupus familiaris; conditions: dog
[28] = Thermodynamic solubility of compound at pH 7.4; assay type: physicochemical; conditions: buffer, read-out: Therm_solubility
[29] = Clearance in Sprague-Dawley rat at 1 mg/kg, iv; assay type: ADME, organism-based; conditions: in vivo
[30] = Antiproliferative activity against human MCF7-neo/Her2 cells after 3 days by luminescence plate reader method; assay type: functional, cell-based; conditions: 72 h
[31] = Antiproliferative activity against human PC3 cells after 4 days by luminescence plate reader method; assay type: functional, cell-based; conditions: PC-3, 96 h
[32] = Oral bioavailability in Sprague-Dawley rat at 5 mg/kg; assay type: ADME, organism-based; conditions: in vivo
Summary of the method: (§5)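 Male Sprague-Dawley rats dosed PO at 5 mg/kg in 0.5% methylcellulose/0.2% Tween 80 (MCT); the IV reference arm was 1 mg/kg in 60% PEG400/10% ethanol.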

[33] = Plasma protein binding in Sprague-Dawley rat at 5 uM after 4 hrs by LC-MS/MS analysis; assay type: ADME, cell-free; conditions: read-out: PPB (converted); summary of the method: as §2
[34] = Clearance in NCR nude mouse at 1 mg/kg, iv; assay type: ADME, organism-based; conditions: in vivo
[35] = Clearance in Cynomolgus monkey at 1 mg/kg, iv; assay type: ADME, organism-based, Macaca fascicularis; conditions: in vivo
[36] = Volume of distribution at steady state in Sprague-Dawley rat at 1 mg/kg, iv; assay type: ADME, organism-based; conditions: in vivo, read-out: Vdss
[37] = Volume of distribution at steady state in Cynomolgus monkey at 1 mg/kg, iv; assay type: ADME, organism-based, Macaca fascicularis; conditions: in vivo, read-out: Vdss
[38] = Volume of distribution at steady state in Beagle dog at 1 mg/kg, iv; assay type: ADME, organism-based, Canis lupus familiaris; conditions: in vivo, read-out: Vdss
[39] = Cmax in NCR nude mouse at 25 mg/kg, po; assay type: ADME, organism-based; set-up: dose 25 mg/kg, route oral; conditions: in vivo
[40] = Cmax in Sprague-Dawley rat at 5 mg/kg, po; assay type: ADME, organism-based; set-up: dose 5 mg/kg, route oral; conditions: in vivo; summary of the method: as §5
[41] = Cmax in Cynomolgus monkey at 2 mg/kg, po; assay type: ADME, organism-based, Macaca fascicularis; set-up: dose 2 mg/kg, route oral; conditions: in vivo; summary of the method: as §1
[42] = Cmax in Beagle dog at 2 mg/kg, po; assay type: ADME, organism-based, Canis lupus familiaris; set-up: dose 2 mg/kg, route oral; conditions: in vivo; summary of the method: as §1
[43] = AUC in NCR nude mouse at 25 mg/kg, po; assay type: ADME, organism-based; conditions: in vivo
[44] = AUC in Sprague-Dawley rat at 5 mg/kg, po; assay type: ADME, organism-based; conditions: in vivo; summary of the method: as §5
[45] = AUC in Cynomolgus monkey at 2 mg/kg, po; assay type: ADME, organism-based, Macaca fascicularis; conditions: in vivo
[46] = test system: Canis familiaris; test: AUC in Beagle dog at 2 mg/kg, po; assay type: ADME, organism-based, Canis lupus familiaris; conditions: in vivo
[47] = Oral bioavailability in NCR nude mouse at 25 mg/kg; assay type: ADME, organism-based; conditions: in vivo
[48] = test system: Mus musculus; test: Volume of distribution at steady state in NCR nude mouse at 1 mg/kg, iv; conditions: in vivo

bioavailability [1]: 72% | F [2]: 100% | fraction unbound at 4 h, 5 µM [3]: 0.6 | fraction unbound at 4 h, 5 µM [4]: 0.61 | fraction unbound at 4 h, 5 µM [5]: 0.62 | inhibition [21]: 61% | IC50 [22]: > 10000 nM | IC50 [23]: > 10000 nM | IC50 [24]: > 10000 nM | IC50 [25]: > 10000 nM | IC50 [26]: > 10000 nM | Papp A→B [27]: 13 ×10⁻⁶ cm/s | solubility thermodynamic [28]: 82 µg/mL (≈ 214 µM) | clearance [29]: 10 mL/min/kg | bioavailability [32]: 120% | fraction unbound at 4 h, 5 µM [33]: 0.37 | clearance [34]: 8 mL/min/kg | clearance [35]: 13 mL/min/kg | Vd [36]: 1.5 L/kg | Vd [37]: 1.5 L/kg | Vd [38]: 2.5 L/kg | Cmax [39]: 31 µM | Cmax [40]: 5.4 µM | Cmax [41]: 1.5 µM | Cmax [42]: 2.1 µM | AUC [43]: 74 µM·h | AUC [44]: 25.4 µM·h | AUC [45]: 4.8 µM·h | AUC [46]: 2.4 µM·h | bioavailability [47]: 55% | Vdss [48]: 0.6 L/kg
Compound: CC(C)n1ncnc1-c1cn2c(n1)-c1ccc(O[C@@H](C)C(N)=O)cc1OCC2
EC50 [6]: 60 nM | inhibition in vivo at 0.78 mg/kg [7]: 73% | inhibition in vivo at 1.56 mg/kg [8]: 79% | inhibition in vivo at 3.25 mg/kg [9]: 83% | inhibition in vivo at 6.25 mg/kg [10]: 101% | inhibition in vivo at 12.5 mg/kg [11]: 110% | inhibition in vivo at 0.78 mg/kg [12]: 73% | inhibition in vivo at 1.56 mg/kg [13]: 97% | inhibition in vivo at 3.25 mg/kg [14]: 97% | inhibition in vivo at 6.25 mg/kg [15]: 122% | inhibition in vivo at 12.5 mg/kg [16]: 121% | Activity [17]: Dose-dependent effect | Activity [18]: Dose-dependent effect | inhibition in vivo at 6.25 mg/kg [19]: 78% | Activity [20]: < 10% | EC50 [30]: 100 nM | EC50 [31]: 2200 nM
